What is called IC50 is the concentration that inhibits the measured activity by half. A lower IC50 goes with greater potency.

One test deals with T1, PKCε (Homo sapiens, UniProt Q02156).
T1 sequence (Q02156 1-737): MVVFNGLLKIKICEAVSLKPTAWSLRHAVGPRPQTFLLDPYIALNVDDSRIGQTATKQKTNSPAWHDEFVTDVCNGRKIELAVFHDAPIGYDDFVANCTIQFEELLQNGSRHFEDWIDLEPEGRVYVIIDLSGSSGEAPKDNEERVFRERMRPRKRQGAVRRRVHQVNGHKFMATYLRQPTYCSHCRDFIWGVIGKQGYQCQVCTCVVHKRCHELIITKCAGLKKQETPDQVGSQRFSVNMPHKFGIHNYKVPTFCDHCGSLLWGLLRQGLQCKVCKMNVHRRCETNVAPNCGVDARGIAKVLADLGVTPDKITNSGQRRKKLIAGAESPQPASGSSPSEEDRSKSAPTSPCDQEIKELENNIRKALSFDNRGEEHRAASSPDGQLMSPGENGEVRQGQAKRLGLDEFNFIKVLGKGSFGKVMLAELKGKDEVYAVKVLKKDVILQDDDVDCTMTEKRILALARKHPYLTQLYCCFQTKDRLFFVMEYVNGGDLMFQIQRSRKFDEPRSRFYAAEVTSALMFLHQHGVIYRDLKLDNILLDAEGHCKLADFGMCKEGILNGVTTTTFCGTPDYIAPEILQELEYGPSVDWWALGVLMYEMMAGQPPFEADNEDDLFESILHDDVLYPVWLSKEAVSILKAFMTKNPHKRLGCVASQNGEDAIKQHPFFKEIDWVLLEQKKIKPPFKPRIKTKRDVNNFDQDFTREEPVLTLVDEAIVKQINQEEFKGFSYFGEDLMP
Kind of test: In vitro kinase assay, immunoprecipitated PKC, MBP substrate, γ-[32P]ATP. It is filed as biochemical. In short, it runs like this: (§1)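 Novel PKC isoforms were HA-tagged, expressed in HEK-293T and pulled down with anti-HA beads (100 μg lysate). Reaction 30 min at 32 °C; 32P-MBP read by autoradiography and normalized via HA/MBP immunoblots. Means of three independent experiments.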

Another test concerns PKC-α. Kind of test: In vitro kinase assay, immunoprecipitated PKC, MBP substrate, γ-[32P]ATP. Type of test: biochemical. The following applies: PMA and CaCl2. In short, it runs like this:
(§2)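 HA-tagged classical PKC was overexpressed in HEK-293T, and lysate (100 μg) was immunoprecipitated with immobilized anti-HA. Incubated 30 min, 32 °C. 32P-MBP detected by SDS-PAGE/autoradiography; HA and MBP then immunoblotted and band signals quantified.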

Test [1] relates to MCF-7 cells. Put plainly: Western blot of DNA damage response markers and PKC-η after etoposide. It is filed as cell-based, human. The settings on record: peptide 2 μM, etoposide 50 μM. In short, it runs like this:
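MCF-7 treated with peptides (2 μM), then etoposide (50 μM). Lysed 30 min after etoposide addition, then Western blot with specific antibodies for phospho-γ-H2AX, Chk1, Chk2, ATM and ATR; Hsp90 and β-actin as loading controls. A non-myristoylated, cell-impermeant peptide served as control. Three independent experiments.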
(In western blotting, separated proteins are transferred to a membrane and probed.)

The subject of test [2] is PKC-η (Ser675, Thr655) in MCF-7 cells. Put plainly: Western blot of PKC-η priming-site phosphorylation. It is filed as cell-based, human. The settings on record: peptide 10 μM for 4 h, with/without MG132 10 μM, immunoblot.
Test [3] concerns MCF-7 breast cancer cells. Kind of test: Cell viability. It is filed as cell-based, human. The settings on record: XTT; peptide concentration 10 μM; three independent experiments. In short, it runs like this:
(§3)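 Cells seeded at 5 × 10^3/well and grown 16 to 24 h. N-terminally myristoylated peptides were added in serum-free medium for 4 h, then serum was replenished for 24 h. XTT absorbance was read and converted to cell number with a per-line standard curve (1.25 to 20 × 10^3 cells plated, assayed after 24 h). At least three repeats, each in triplicate.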
Background: Tetrazolium assays rely on reduction of a dye to a coloured formazan, in cell work by metabolically active cells.

The target of the next test is PKCδ (Homo sapiens, UniProt Q05655). Kind of test: In vitro kinase assay, immunoprecipitated PKC, MBP substrate, γ-[32P]ATP. It is filed as biochemical. In short, it runs like this: as §1
PKCδ, sequence (Q05655 whole entry): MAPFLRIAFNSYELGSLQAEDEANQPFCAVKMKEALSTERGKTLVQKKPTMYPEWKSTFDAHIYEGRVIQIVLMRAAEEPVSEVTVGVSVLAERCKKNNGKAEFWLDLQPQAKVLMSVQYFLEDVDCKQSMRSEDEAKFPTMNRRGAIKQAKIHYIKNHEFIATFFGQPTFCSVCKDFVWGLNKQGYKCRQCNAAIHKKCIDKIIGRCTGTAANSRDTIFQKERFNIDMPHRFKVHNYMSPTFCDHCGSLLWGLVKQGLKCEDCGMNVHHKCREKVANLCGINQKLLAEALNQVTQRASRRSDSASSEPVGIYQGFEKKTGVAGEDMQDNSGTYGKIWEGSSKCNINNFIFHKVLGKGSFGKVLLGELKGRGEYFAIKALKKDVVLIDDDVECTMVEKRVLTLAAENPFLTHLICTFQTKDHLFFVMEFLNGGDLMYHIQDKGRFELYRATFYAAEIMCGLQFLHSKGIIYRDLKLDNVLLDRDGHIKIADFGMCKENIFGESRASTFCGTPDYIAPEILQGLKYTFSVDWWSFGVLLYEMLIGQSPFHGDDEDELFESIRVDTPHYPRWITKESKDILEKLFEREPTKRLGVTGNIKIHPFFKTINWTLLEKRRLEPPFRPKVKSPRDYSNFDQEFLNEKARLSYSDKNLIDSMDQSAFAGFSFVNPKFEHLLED
Test [4] has as its system U251 MG glioblastoma cancer cells. Kind of test: Cell viability. Type of test: cell-based, human. The settings on record: XTT; peptide concentration 10 μM; three independent experiments. In short, it runs like this: as §3
The test system of another test is PKC-γ. Put plainly: In vitro kinase assay, immunoprecipitated PKC, MBP substrate, γ-[32P]ATP. It is filed as biochemical. The following applies: PMA and CaCl2. In short, it runs like this: as §2
Test [5] concerns nontransformed MCF10A cells. Put plainly: Cell viability. Type of test: cell-based, human. The following applies: XTT; peptide concentration 10 μM; three independent experiments. In short, it runs like this:
as §3

In test [6] the test system is MDA-MB-231 tumors. Kind of test: MDA-MB-231 orthotopic breast cancer xenograft in NSG mice. Type of test: in vivo.
In test [7] the test system is MCF-7 cells. Kind of test: Cell death with etoposide-induced DNA damage. It is filed as cell-based, human. The settings on record: uPEP2 2 μM followed by etoposide 50 μM for 48 h, means of at least three experiments.
Test [8] concerns MDA-MB-231 breast cancer cells. Put plainly: Cell viability. It is filed as cell-based, human. The settings on record: XTT; peptide concentration 10 μM; three independent experiments. In short, it runs like this: as §3
A further test concerns the target PKCθ (Homo sapiens, UniProt Q04759). Put plainly: In vitro kinase assay, immunoprecipitated PKC, MBP substrate, γ-[32P]ATP. It is filed as biochemical. In short, it runs like this: as §1
Another test has as its target PKCη (Homo sapiens, UniProt P24723). The description is as above. Type of test: biochemical. The settings on record: for inhibition of kinase activity of PKCη: even at 10 μΜ peptide, MBP substrate. In short, it runs like this: as §1
For test [9], the system named is MDA-MB-231 tumors. Kind of test: MDA-MB-231 orthotopic breast cancer xenograft in NOD-SCID mice. The following applies: 10 mg/kg intratumor on alternate days; four mice. It is filed as in vivo. In short, it runs like this:
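Female 6–8-wk-old NOD-SCID mice received 4 × 10^6 MDA-MB-231-Luc cells in 100 μL PBS into the mammary fat pad. At ~100 mm3, mice were randomized to PBS, a non-myristoylated control peptide, or test peptide (10 mg/kg), given intratumorally on alternate days. Caliper measurements three times weekly; V = (W2 × L)/2. Endpoint at ~2,000 mm3.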

A further test concerns PKC-ζ. Put plainly: In vitro kinase assay, immunoprecipitated PKC, MBP substrate, γ-[32P]ATP. Type of test: biochemical. In short, it runs like this:
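Atypical isoform, HA-tagged and overexpressed in HEK-293T; anti-HA immunoprecipitate from 100 μg lysate. Autoradiography of 32P-MBP after SDS-PAGE, with anti-HA and anti-MBP immunoblots for quantification.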

For another test, the system named is PKC-η. Put plainly: Kinase assay with the peptide as substrate. Type of test: biochemical. The settings on record: γ-ATP.
For a further test, the system named is PKC-ε. Put plainly: Kinase assay with the peptide as substrate. The following applies: γ-ATP. It is filed as biochemical.

Where a SMILES comes first, the peptide text is derived from it. Where no end group is shown, it is not given here. The star is where a group is joined. Myristoyl = CCCCCCCCCCCCCC(=O)*

PKCη, sequence (P24723 whole entry): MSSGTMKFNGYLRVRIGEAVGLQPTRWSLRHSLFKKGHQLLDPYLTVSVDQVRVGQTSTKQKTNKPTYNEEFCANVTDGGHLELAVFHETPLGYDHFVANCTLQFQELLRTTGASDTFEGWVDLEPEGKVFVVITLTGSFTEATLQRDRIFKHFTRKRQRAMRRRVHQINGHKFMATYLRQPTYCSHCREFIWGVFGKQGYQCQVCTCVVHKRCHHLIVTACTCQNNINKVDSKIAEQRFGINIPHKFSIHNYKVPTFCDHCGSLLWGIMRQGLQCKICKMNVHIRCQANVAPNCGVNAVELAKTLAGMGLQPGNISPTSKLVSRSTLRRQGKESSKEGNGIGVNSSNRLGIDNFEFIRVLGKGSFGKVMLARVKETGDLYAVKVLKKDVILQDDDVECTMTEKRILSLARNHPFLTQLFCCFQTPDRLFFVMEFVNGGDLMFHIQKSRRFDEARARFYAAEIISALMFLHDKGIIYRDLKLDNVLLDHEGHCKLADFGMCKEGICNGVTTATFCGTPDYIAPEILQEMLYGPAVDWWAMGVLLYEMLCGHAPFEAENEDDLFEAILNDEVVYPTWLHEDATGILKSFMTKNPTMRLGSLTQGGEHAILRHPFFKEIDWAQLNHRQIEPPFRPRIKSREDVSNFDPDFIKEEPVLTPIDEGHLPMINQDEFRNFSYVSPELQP
PKCθ, sequence (Q04759 whole entry): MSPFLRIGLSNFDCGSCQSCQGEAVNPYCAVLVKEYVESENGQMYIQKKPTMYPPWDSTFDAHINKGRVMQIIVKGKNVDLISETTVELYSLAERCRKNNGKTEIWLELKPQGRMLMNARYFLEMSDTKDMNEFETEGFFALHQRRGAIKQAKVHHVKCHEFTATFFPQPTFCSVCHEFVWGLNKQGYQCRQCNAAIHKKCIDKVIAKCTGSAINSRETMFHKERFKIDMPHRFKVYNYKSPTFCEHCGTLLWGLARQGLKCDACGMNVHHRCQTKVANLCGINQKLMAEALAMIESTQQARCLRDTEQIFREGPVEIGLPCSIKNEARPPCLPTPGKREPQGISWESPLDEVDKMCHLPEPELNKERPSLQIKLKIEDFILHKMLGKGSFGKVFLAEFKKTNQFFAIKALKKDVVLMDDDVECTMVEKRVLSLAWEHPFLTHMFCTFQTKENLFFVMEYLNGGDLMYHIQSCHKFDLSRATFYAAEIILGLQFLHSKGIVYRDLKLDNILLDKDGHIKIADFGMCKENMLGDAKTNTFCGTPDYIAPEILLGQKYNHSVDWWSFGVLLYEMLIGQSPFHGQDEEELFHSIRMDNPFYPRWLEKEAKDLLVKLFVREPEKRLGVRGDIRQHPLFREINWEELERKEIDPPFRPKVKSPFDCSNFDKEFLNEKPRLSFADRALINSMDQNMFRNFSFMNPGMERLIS

Regarding `CCCCCCCCCCCCCC(=O)N[C@@H](CCSC)C(=O)N[C@@H](C)C(=O)N[C@@H](CO)C(=O)N[C@@H](CCCNC(=N)N)C(=O)NCC(=O)N[C@@H](C)C(=O)N[C@@H](CC(C)C)C(=O)N[C@@H](CCCNC(=N)N)C(=O)N[C@@H](CCCNC(=N)N)C(=O)N[C@@H](CS)C(=O)N[C@@H](CC(C)C)C(=O)N[C@@H](CO)C(=O)N1CCC[C@H]1C(=O)NCC(=O)N[C@@H](CC(C)C)C(=O)N1CCC[C@H]1C(=O)N[C@@H](CCCNC(=N)N)C(=O)N[C@@H](CC(C)C)C(=O)N[C@@H](CC(C)C)C(=O)N[C@@H](Cc1c[nH]cn1)C(=O)N[C@@H](CC(C)C)C(=O)N[C@@H](CO)C(=O)N[C@@H](CCCNC(=N)N)C(=O)NCC(=O)N[C@@H](CC(C)C)C(=O)N[C@@H](C)C(N)=O` [uPEP2] (Myristoyl-MASRGALRRCLSPGLPRLLHLSRGLA-NH2), the IC50 against PKCε, at PKCδ, against PKCθ and at PKCη was approximately 2 µM in each case. Further, in the test on PKC-α, the “effect on kinase activity of PKC-α (classical)” value is given as “did not affect”. In the test with MCF-7 cells [1], the “PKC-η protein in etoposide-treated cells” value was “enhanced degradation”. In addition, in the test with MCF-7 cells [1] (lysis 30 min after etoposide), the “etoposide-promoted phosphorylation of ATM, ATR, Chk1 and Chk2” value was “markedly decreased”. Further, in the test with MCF-7 cells [1] (lysis 30 min after etoposide), the “phosphorylation of γ-H2AX upon etoposide” value is “markedly increased”. Besides, the “phosphorylation of PKC-η priming sites Ser675 and Thr655” value in [2] is given as “diminished”. Also, the “cell viability of MCF-7” value in [3] is “reduces cell viability”. Moreover, the “cell viability of U251 MG” value in [4] is listed as “reduces cell viability”. The “effect on kinase activity of PKC-γ (classical)” value in the test on PKC-γ is listed as “did not affect”. Besides, the “cell viability of MCF10A” value in test [5] is given as “did not affect”. Besides, in the test on MDA-MB-231 tumors [6] (10 mg/kg intratumor on alternate days, five animals/group), the “breast tumor mass, NSG mice” value is “significantly attenuates”. Also, the “growth (volume) of MDA-MB-231 tumors in NSG mice” value in the test with MDA-MB-231 tumors [6] (10 mg/kg intratumor on alternate days, five mice/group) is reported as “inhibited the growth”. For the same molecule, the “expression levels of classical PKC-α, PKC-γ and atypical PKC-ζ in tumors” value with MDA-MB-231 tumors [6] (immunoblot of tumor extracts) was “not affected”. Also, the “protein levels of novel PKC-η and PKC-ε in tumors” value in the test with MDA-MB-231 tumors [6] (immunoblot of tumor extracts, NSG and NOD-SCID mice) is “lower protein levels”. In addition, the “phosphorylation of PKC substrates in tumors” value with MDA-MB-231 tumors [6] (phospho-(Ser) PKC substrate antibody, tumors grown in NSG or NOD-SCID mice) is “lower”. For the same molecule, the “apoptosis in tumors (TUNEL assay)” value with MDA-MB-231 tumors [6] (tumor tissue slides at end of experiment) is recorded as “increased apoptosis”. Also, the “cell death in the presence of both agents (uPEP2 and etoposide)” value in the test with MCF-7 cells [7] was 95 to 100%. Besides, in [8], the “cell viability of MDA-MB-231” value is recorded as “reduces cell viability”. Also, in the test on MDA-MB-231 tumors [9], the “growth (volume) of MDA-MB-231 tumors in NOD-SCID mice” value is “inhibited the growth”. Besides, the “effect on kinase activity of PKC-ζ (atypical)” value with PKC-ζ is “did not affect”.
With “Myr-MASRGS/TLRRCLSPGLPRLLHLSRGLA [uPEP2[A6S]]”, in the test on PKC-η, the “phosphorylation of the peptide as substrate of PKC-η” value is given as “excellent substrate”. Moreover, the “phosphorylation of the peptide as substrate of PKC-ε” value in the test with PKC-ε is reported as “excellent substrate”.
Regarding “Myristoyl-CLSPGLPRLLHLSRGLA [uPEP2(10–26)]”, the “inhibition of kinase activity of PKCη” value at PKCη was “weak inhibitory effects”.
Consider “Myristoyl-MASRGALRRCLSPGLPR [uPEP2(1–17)]”, for which the “cell viability of MDA-MB-231” value in test [8] was “partial inhibition”.
In the case of Myristoyl-MLLHLSRGLA [uPEP2(18–26)], the “cell viability of MCF-7” value in test [3] is recorded as “less effective”. In addition, the “cell viability of U251 MG” value in test [4] is listed as “less effective”. In addition, in test [8], the “cell viability of MDA-MB-231” value was “less effective”.
With “Myristoyl-TRKRQRAMRRVHQING [η-PS, reference compound]”, in test [3], the “cell viability of MCF-7” value is listed as “less effective”. Besides, the “cell viability of U251 MG” value in test [4] is on record as “less effective”. Also, in test [8], the “cell viability of MDA-MB-231” value is on record as “less effective”. For the same molecule, the “inhibition of kinase activity of PKCη” value against PKCη is given as “weak inhibitory effects”.

The values are drawn from PMC8501901 (Proceedings of the National Academy of Sciences of the …, 2021).
